These results are taken from ChEMBL document CHEMBL1914335, “Identification of a potent and selective σ₁ receptor agonist potentiating NGF-induced neurite outgrowth in PC12 cells” (Bioorg Med Chem, 2011).

Calls of active or inactive are those of the source. No cut-off for these calls is given here.

Data set [1] concerns PC-12. Kind of data set: Cytotoxicity against rat PC12 cells. In kind it is cell-based.
Data set [2] deals with Kappa-type opioid receptor (Cavia porcellus) (UniProt P41144). Kind of data set: Displacement of [3H]-U69593 from kappa opioid receptor in guinea pig brain membrane assessed as residual binding at 1 uM after 150 mins by liquid scintillation counting. In kind it is cell membranes. In short, it runs like this: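 Guinea pig brain membranes (about 75 µg protein) incubated with 1 nM [3H]-U69,593 in 50 mM Tris, 8 mM MgCl2, pH 7.4, 150 min at 37 °C. Nonspecific binding with 10 µM unlabeled U69,593. Filtration, then solid scintillator counting in triplicate. Residual binding taken at 1 µM; otherwise IC50 from ≥6 concentrations, Ki by Cheng-Prusoff (Kd 0.69 nM).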
Kappa-type opioid receptor (Cavia porcellus), sequence (P41144 whole entry): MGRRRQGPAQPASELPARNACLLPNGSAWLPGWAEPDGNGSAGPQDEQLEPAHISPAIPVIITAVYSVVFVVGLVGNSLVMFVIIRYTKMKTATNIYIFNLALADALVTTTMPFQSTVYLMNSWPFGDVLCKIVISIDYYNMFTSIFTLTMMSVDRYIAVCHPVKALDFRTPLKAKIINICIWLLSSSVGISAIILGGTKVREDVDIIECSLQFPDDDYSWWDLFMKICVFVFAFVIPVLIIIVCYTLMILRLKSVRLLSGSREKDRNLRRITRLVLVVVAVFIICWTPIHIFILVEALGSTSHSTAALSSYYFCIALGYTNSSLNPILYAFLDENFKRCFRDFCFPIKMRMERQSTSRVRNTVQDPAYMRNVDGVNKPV

The nature of data set [3]: Displacement of [3H]-DTG from sigma2 receptor in guinea pig brain membrane after 120 mins by liquid scintillation counting. It is filed as cell membranes, Cavia porcellus. An outline of the steps: (§1)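 For σ2, membranes (360 µg protein) incubated at rt for 120 min with 3 nM [3H]DTG plus 0.4 µM (+)-SKF10,047, with nine test concentrations in 50 mM Tris-HCl pH 8.0; nonspecific binding with 5 µM DTG. For σ1, 3 nM [3H]-(+)-pentazocine, 150 min at 37 °C, pH 7.4, haloperidol 10 µM. Both read by filtration and scintillation counting; Ki values derived.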
(In a radioligand displacement assay an active substance lowers the binding of a labelled ligand.)

The species named for data set [4] is Cavia porcellus. The data set is described as follows: Selectivity ratio of Ki for sigma2 receptor in guinea pig brain membrane to Ki for sigma1 receptor in guinea pig brain membrane. It is filed as cell membranes. In short, it runs like this:
as §1

Data set [5] addresses Sigma non-opioid intracellular receptor 1 (Rattus norvegicus) (UniProt Q9R0C9). Kind of data set: Agonist activity at sigma1 receptor in rat PC12 cells assessed as increase of NGF-induced neurite elongation at 0.25 uM after 5 days by phase contrast microscopy. It is filed as functional, cell-based. The following applies: PC-12. An outline of the steps:
(§2)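 Culture conditions match the neurite-outgrowth note: PC12 cells on poly-D-lysine coverslips with NGF 2.5 ng/mL ± drug for 5 days, BD-1063 at 5 µM final where used. Cells were then fixed in 4% PFA and imaged by phase contrast, six fields per coverslip. Neurite length was traced from cell body to tip, measured blind by two examiners; ≥3 independent experiments; mean ± SEM.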

The species entered for data set [6] is Sus scrofa. Kind of data set: Displacement of [3H]-(+)-MK-801 from NMDA receptor PCP binding site in pig brain cortex assessed as residual binding at 10 uM after 150 mins by scintillation counting. In short, it runs like this: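 Pig brain cortex membranes (about 100 µg protein) incubated with 2 nM [3H]-(+)-MK-801 in 5 mM Tris-acetate/1 mM EDTA pH 7.5, 150 min at rt. Nonspecific binding with 10 µM (+)-MK-801. Filtration, then solid scintillator counting. Residual binding measured at 10 µM test compound.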

Data set [7] deals with Sigma non-opioid intracellular receptor 1 (Rattus norvegicus) (UniProt Q9R0C9). Kind of data set: Agonist activity at sigma1 receptor in rat PC12 cells assessed as decrease in NGF-induced neurite elongation at 0.25 uM after 5 days by phase contrast microscopy in presence of 5 uM sigma1 receptor antagonist BD-1064 relative to compound alone. It is filed as functional, cell-based. Further details: scale not given: the % may be the effect or the level left. The note with it: PC-12, in the assay text read “BD-1063” for “BD-1064”. An outline of the steps:
as §2

The test system of data set [8] is HaCaT. The data set is described as follows: Cytotoxicity against human HaCaT cells at 1x10'-8 to 1x10'-5 M after 72 hrs by MTT assay. It is filed as cell-based. An outline of the steps:
(§3)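 HaCaT cells plated at 5000/well. After 24 h, exposed to 1 × 10^-8 to 1 × 10^-5 for 48 or 72 h at 37 °C, 5% CO2, in medium with 5% FBS or serum-free (N = 6 each). Viability was read as optical density in an MTT-based assay.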
(In general: Tetrazolium assays rely on reduction of a dye to a coloured formazan, in cell work by metabolically active cells.)

The subject of data set [9] is HaCaT. The data set is described as follows: Cytotoxicity against human HaCaT cells at 1x10'-8 to 1x10'-5 M after 48 hrs by MTT assay. It is filed as cell-based. In short, it runs like this:
as §3

In data set [10] the target is Mu-type opioid receptor (Cavia porcellus) (UniProt P97266). The data set is described as follows: Displacement of [3H]-DAMGO from mu opioid receptor in guinea pig brain membrane assessed as residual binding at 1 uM after 150 mins by liquid scintillation counting. It is filed as cell membranes. In short, it runs like this:
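Guinea pig brain membranes (about 75 µg protein) incubated with 1 nM [3H]-DAMGO in 50 mM Tris, 8 mM MgCl2, 400 µM PMSF, pH 7.4, 150 min at 37 °C. Nonspecific binding with 10 µM naloxone. Filtration, then solid scintillator counting in triplicate. Residual binding taken at 1 µM test compound; otherwise IC50 from ≥6 concentrations, Ki by Cheng-Prusoff (Kd 0.57 nM).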

Data set [11] concerns the target Sigma non-opioid intracellular receptor 1 (Rattus norvegicus) (UniProt Q9R0C9). The data set is described as follows: Agonist activity at sigma1 receptor in rat PC12 cells assessed as cells with increase in NGF-induced neurite outgrowth at 0.01 uM after 5 days by phase contrast microscopy. The following applies: PC-12. In kind it is functional, cell-based. An outline of the steps:
(§4)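 PC12 cells grown at 37 °C, 5% CO2 in RPMI with 5% FBS and 10% horse serum. Replated at 0.25 × 10^4 cells/cm2 on poly-D-lysine glass coverslips. After 24 h, switched to 0.5% HS medium with NGF 2.5 ng/mL ± drug, BD-1063 at 5 µM final where used. After 5 days, fixed in 4% PFA. Cells with ≥1 neurite at least one cell-body diameter long were scored blind by two examiners; ≥3 independent experiments.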

The target is the same in data set [12]. The data set is described as follows: Agonist activity at sigma1 receptor in rat PC12 cells assessed as cells with increase in NGF-induced neurite outgrowth at 0.25 uM after 5 days by phase contrast microscopy in presence of 5 uM sigma1 receptor antagonist BD-1063. In kind it is functional, cell-based. The following applies: PC-12. An outline of the steps:
as §4

For data set [13], the target named is Sigma non-opioid intracellular receptor 1 (Cavia porcellus, UniProt Q60492). Kind of data set: Displacement of [3H]-(+)-pentazocine from sigma1 receptor in guinea pig brain membrane after 150 mins by liquid scintillation counting. It is filed as cell membranes. In short, it runs like this: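 Membranes (500 µg protein) incubated with 3 nM [3H]-(+)-pentazocine and nine test concentrations in 50 mM Tris-HCl pH 7.4, 150 min at 37 °C. Nonspecific binding defined by 10 µM haloperidol. Samples filtered on PEI-presoaked GF/B filters and counted by liquid scintillation; Ki calculated from these curves.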
Sigma non-opioid intracellular receptor 1, sequence (Q60492 whole entry): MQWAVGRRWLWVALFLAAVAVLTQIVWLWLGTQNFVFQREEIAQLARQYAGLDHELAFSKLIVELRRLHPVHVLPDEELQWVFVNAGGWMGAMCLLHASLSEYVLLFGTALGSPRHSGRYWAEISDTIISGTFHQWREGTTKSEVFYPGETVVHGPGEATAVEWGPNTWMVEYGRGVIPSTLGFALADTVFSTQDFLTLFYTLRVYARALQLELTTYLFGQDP

Data set [14] deals with Sigma non-opioid intracellular receptor 1 (Rattus norvegicus) (UniProt Q9R0C9). Kind of data set: Agonist activity at sigma1 receptor in rat PC12 cells assessed as cells with increase in NGF-induced neurite outgrowth at 0.05 uM after 5 days by phase contrast microscopy. It is filed as functional, cell-based. The following applies: PC-12. An outline of the steps: as §4
Sigma non-opioid intracellular receptor 1 (Rattus norvegicus), sequence (Q9R0C9 whole entry): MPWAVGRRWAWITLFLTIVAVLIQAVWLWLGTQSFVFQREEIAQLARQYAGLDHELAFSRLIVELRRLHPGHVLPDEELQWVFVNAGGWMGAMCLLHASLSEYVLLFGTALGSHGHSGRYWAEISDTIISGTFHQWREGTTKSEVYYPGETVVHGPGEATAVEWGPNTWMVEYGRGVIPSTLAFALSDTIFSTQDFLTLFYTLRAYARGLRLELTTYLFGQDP

For data set [15] the target is unchanged. Kind of data set: Agonist activity at sigma1 receptor in rat PC12 cells assessed as cells with increase in NGF-induced neurite outgrowth at 2.5 uM after 5 days by phase contrast microscopy. In kind it is functional, cell-based. The note with it: PC-12. In short, it runs like this: as §4
The target is the same in data set [16]. The data set is described as follows: Agonist activity at sigma1 receptor in rat PC12 cells assessed as increase of NGF-induced neurite elongation at 0.05 uM after 5 days by phase contrast microscopy. In kind it is functional, cell-based. The following applies: PC-12. In short, it runs like this:
as §2

The target is the same in data set [17]. Kind of data set: Agonist activity at sigma1 receptor in rat PC12 cells assessed as cells with increase in NGF-induced neurite outgrowth at 0.05 to 2.5 uM after 5 days by phase contrast microscopy. The following applies: PC-12.
Data set [18] shares this target. Kind of data set: Agonist activity at sigma1 receptor in rat PC12 cells assessed as cells with increase in NGF-induced neurite outgrowth at 0.25 uM after 5 days by phase contrast microscopy. It is filed as functional, cell-based. The note with it: PC-12. In short, it runs like this:
as §4

The target is the same in data set [19]. The data set is described as follows: Agonist activity at sigma1 receptor in rat PC12 cells assessed as increase of NGF-induced neurite length at 2.5 uM after 5 days by phase contrast microscopy. It is filed as functional, cell-based. The following applies: PC-12. In short, it runs like this: as §2

Mu-type opioid receptor (Cavia porcellus), sequence (P97266 whole entry): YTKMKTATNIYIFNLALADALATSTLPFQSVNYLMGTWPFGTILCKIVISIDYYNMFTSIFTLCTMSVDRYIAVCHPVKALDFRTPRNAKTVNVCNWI

Regarding `CC(CCN1CCCCC1)c1ccc(-c2ccccc2)cc1.Cl` (racemic), the Activity entry was “Non-toxic” in data set [1]; 36% in [2]; 131 µm in data set [5]; 25% in data set [6]; 31% in data set [7]; “Non-toxic” in data set [8]. Besides, the Activity entry in data set [9] was “Non-toxic”; in data set [10], 0%; in [11], 23.4%; in data set [12] it was 18.6%. The Ki (as a rule, a measure of affinity in units of concentration, obtained from inhibition or displacement) in data set [3] was found to be 103 nM; in data set [13], 0.7 nM. The Ratio Ki in [4] is 147.
Consider `C/C(=C\CN1CCCCC1)c1ccc(-c2ccccc2)cc1`, for which the outcome in [14], in data set [15], in data set [16], in data set [17], in [5] and in [18] was inactive. For the same compound, the result in [19] was inactive. Further, the Activity in data set [2] was determined as 6%; in [6], 32%; in data set [10] it was 0%. In addition, the values for the inhibition constant (Ki) in [3] and in [13] were 111 nM and 0.86 nM, respectively. Further, the Ratio Ki in [4] amounted to 129.
